# An excerpt weighted towards active compounds, which were near 2.1% of everything screened.
# Beta2AR agonist: human beta-2 adrenergic receptor agonism by FAP | response, % (concentration not given with the values) | Am2.2-beta2AR cells, FAP receptor internalization, flow cytometry | 340,000 compounds, 0.43% hits | AID 504454;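 active means response above a set limit, near 3 SD of response in nonfluorescent compounds, cut at about 42% in these data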
# UCH37 DUB inh: human UCH37 deubiquitinating enzyme inhibition; 330,000 compounds, 0.33% hits; purified proteasome/UCH37, Ub-AMC cleavage fluorescence; inhibition, % (no concentration beside the values); Q9Y5K5;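 active means mean inhibition over replicate wells above about 20%, limit read from the data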;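 further: 0% = compound-free wells with enzyme and 100% = wells lacking proteasome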
# Target sequence (Q9Y5K5 whole entry, looked up): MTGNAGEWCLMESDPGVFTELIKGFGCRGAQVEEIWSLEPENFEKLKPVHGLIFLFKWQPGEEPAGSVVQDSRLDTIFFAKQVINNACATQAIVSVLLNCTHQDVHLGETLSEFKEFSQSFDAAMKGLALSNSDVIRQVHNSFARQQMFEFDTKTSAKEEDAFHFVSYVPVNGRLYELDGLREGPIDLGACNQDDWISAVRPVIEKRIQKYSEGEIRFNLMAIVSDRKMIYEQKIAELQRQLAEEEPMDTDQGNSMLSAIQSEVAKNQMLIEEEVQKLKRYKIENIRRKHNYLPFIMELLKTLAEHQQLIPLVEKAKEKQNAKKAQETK
#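 system = Proteasome-associated human UCH37 deubiquitinase | amount = 0.15 nM proteasome as dispensed | medium = pH 7.4 Tris-HCl (50 mM) with ovalbumin, ATP-MgCl2, DTT | incubation = 30 min preincubation with enzyme, 25 min cleavage at room temperature | detection = AMC fluorescence 355/460 nm | read-out basis = percent inhibition | controls = no-proteasome and no-compound wells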
# HKDC1 inhibitor: HKDC1 (human) hexokinase inhibition. Q2TB90. recombinant HKDC1, G6PDH/diaphorase resazurin coupled fluorescence. inhibition, % at 20 µM. 340,000 compounds, 0.16% hits;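 active means inhibition above about 35% when tested at 20 µM, limit read from the data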;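 further: plate controls were DMSO wells with enzyme for no effect and DMSO wells lacking enzyme for full effect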
#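 Assay system: recombinant HKDC1 hexokinase; detection: coupled resazurin fluorescence, excitation 525 nm, emission 613 nm; benchmarks: DMSO-plus-enzyme-mix negative control, buffer-substituted positive control; compound dosing: single 20 µM dose; schedule: 90 min at room temperature in dark; also added: glucose plus 1 mM ATP as hexokinase substrates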
# aDG glyco up: increases alpha dystroglycan glycosylation | Pro5-aDG cells, alpha-DG glycosylation AlphaScreen (IIH6); 0% Pro5, 100% B10-LARGE cell signal | activation, % at 10 µM | 360,000 compounds, 0.22% hits;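 active means activation of at least 8% versus controls, or a plate z-score of at least 8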;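 further: Pro5 are CHO cells carrying HIG-tagged alpha-DG that lacks glycosylation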
# PfGluPho inh: PfG6PD (Plasmodium falciparum) enzyme inhibition; PfGluPho enzyme, NADPH resazurin-diaphorase fluorescence; inhibition, % at 20 µM; 350,000 compounds, 0.78% hits; AID 504690;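 active means inhibition reaching at least a set limit at 20 µM in the primary screen, cut at about 59% in these data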;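 further: 0% = DMSO wells with substrate and 100% = DMSO wells lacking glucose-6-phosphate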
# Cardio protect: modulators protecting cardiomyocytes from myocardial damage | H9c2 cardiomyocytes, H2O2 injury protection, ATPLite, 2 h | 360,000 compounds, 0.63% hits | protection from H2O2 cell death, % at 20 µM | AID 588492;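 active means compounds giving at least 50% protection of heart cells from peroxide-induced death in the single-dose screen, raw or plate-pattern-corrected value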;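 further: 0% = DMSO wells with peroxide and 100% = DMSO wells without peroxide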
# HKDC1 act conf: HKDC1 (human) activation, single-dose confirmed; shares compounds with HKDC1 inhibitor; recombinant HKDC1, G6PDH/diaphorase resazurin fluorescence; stronger effect = lower value; inhibition, % at 20 µM; 740 compounds, 14% hits;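 active means inhibition at or below a set negative limit, negative inhibition meaning the enzyme was activated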
# PfGluPho conf: confirmation of Plasmodium falciparum G6PD inhibitors. shares compounds with PfGluPho inh. recombinant PfGluPho, NADPH-diaphorase-resazurin fluorescence. inhibition, % at 20 µM. 2,400 compounds, 34% hits;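 active means inhibition of at least 50% at 20 µM in any single replicate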;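 further: 0% = DMSO with substrate and 100% = DMSO lacking glucose-6-phosphate substrate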
# Diaph ctr 10uM: counter-screen for P. falciparum G6PD inhibitors: diaphorase inhibitors, oxidizers; shares compounds with PfGluPho inh; diaphorase-coupled resazurin reduction, fluorescence, NADPH 10 uM; inhibition, % at 20 µM; 820 compounds, 39% hits; AID 504862;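 active means average inhibition reaching 50% or more with the compound at 20 µM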;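 further: resorufin red fluorescence formed as diaphorase reduces resazurin using NADPH; 0% = DMSO with enzyme and 100% = DMSO without enzyme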
# Diaph ctr 30uM: counter-screen for P. falciparum G6PD inhibitors: diaphorase inhibitors, oxidizers; shares compounds with PfGluPho inh; Diaphorase/resazurin coupled assay, resorufin fluorescence, 30 uM NADPH; inhibition, % at 20 µM; 820 compounds, 29% hits; AID 504863;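 active means inhibition averaging 50% or more, tested at 20 µM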;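 further: 0% = DMSO with enzyme and 100% = DMSO wells lacking diaphorase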
# An asterisk follows results filed as active; / = not tested or not shown.
SMILES,Beta2AR agonist,UCH37 DUB inh,HKDC1 inhibitor,aDG glyco up,PfGluPho inh,Cardio protect,HKDC1 act conf,PfGluPho conf,Diaph ctr 10uM,Diaph ctr 30uM
Cc1nn(-c2ccccc2)c2c1C(c1ccc([N+](=O)[O-])cc1)N1C(=N2)C(=O)Nc2ccccc21 (stereo not drawn),0.8,7.4,0.7,-0.2,-1.2,43.4,/,/,/,/
Oc1ccc(/C=N/NC(=S)Nc2cccnc2)c(O)c1,-0.4,/,-40.3,0.2,-8.9,8.5,14.6,/,/,/
O=C(O)CSc1cc(NS(=O)(=O)c2ccc(Cl)cc2)c2ccccc2c1O,0.7,/,65.4*,3.8*,109.2*,-16.4,45.6,91.0*,55.8*,41.1
CC(OC(=O)c1cc(O)c2ccccc2c1O)C(=O)Nc1ccc(C(N)=O)cc1 (stereo not drawn),7.7,-13.4,39.0*,0.1,72.3*,-18.9,28.4,32.8,/,/
O=C(C1=C(c2ccccc2)C(=O)c2ccccc2C1=O)c1ccccc1,23.6,6.2,58.2*,-1.0,116.0*,-11.5,52.0,78.7*,84.3*,80.7*
O=C1C=C(c2c(O)ccc3ccccc23)c2ccccc2C1=O,75.6*,/,93.3*,-0.2,118.4*,-19.1,78.1,111.5*,96.2*,97.5*
Cc1cc(C)c2c(=N)c3ccccc3n(CCCCCCCCn3c4ccccc4c(=N)c4c(C)cc(C)nc43)c2n1,63.1*,/,74.2*,-0.5,75.6*,-19.7,23.4,51.1*,3.4,0.2
Cc1cc(C)c(S(=O)(=O)Nc2cc(SCC(=O)O)c(O)c3ccccc23)cc1C,/,8.8,54.1*,/,106.5*,/,41.5,98.4*,52.0*,39.2
COc1ccc(S(=O)(=O)Nc2cc(SCC(=O)O)c(O)c3ccccc23)cc1,8.1,16.0,57.1*,5.0*,110.4*,-16.9,47.2,95.8*,42.5,33.4
CCCC(=O)N1CCN(Cc2ccc3c(c2)OCO3)CC1,1.6,0.4,-56.9,-0.1,-24.8,-0.6,-3.1,/,/,/
CCN(CC)c1ccc(C(=C2C=CC(=[N+](CC)CC)C=C2)c2ccc(N(CC)CC)cc2)cc1,82.1*,7.0,53.7*,-1.5,92.0*,-26.8,11.8,85.2*,35.0,21.6
C=CC(=O)N1C/C(=C/c2ccc(F)cc2)C(=O)/C(=C\c2ccc(F)cc2)C1,47.5*,/,36.0*,-0.4,61.9*,-16.2,3.7,13.6,/,/
c1ccc(NN=C(Cc2ncc[nH]2)c2ccccc2)cc1,/,0.6,/,/,/,/,/,/,/,/
O=C1/C(=C\c2ccc(Cl)c(Cl)c2)CN(C(=O)CCN2CCOCC2)C/C1=C/c1ccc(Cl)c(Cl)c1,51.8*,/,60.7*,-0.5,60.2*,-20.0,16.8,24.8,/,/
Cc1cc(C(=O)CSc2nnc(C3CC3)n2C2CC2)c(C)n1C(C)C,-9.8,5.7,2.0,-0.2,42.7,-4.0,/,19.2,/,/
CC(=NN1CCN(c2ccccc2)CC1)c1ccncc1,/,0.8,/,/,/,/,/,/,/,/
CC1=NOC(=O)/C1=C\c1ccc(-c2ccc(Cl)cc2Cl)o1,99.2*,/,53.7*,0.5,69.9*,-26.8,47.4,-26.1,/,/
C=CCNC(=S)NN=Cc1ccc(OCc2ccccc2Cl)cc1,/,4.6,/,/,/,/,/,/,/,/
COc1ccc(C2C(Oc3ccccc3)C(=O)N2c2cc(C)ccc2C)cc1OC (stereo not drawn),1.6,3.5,5.7,0.1,28.8,-2.2,/,/,/,/
COc1ccc(O[C@H]2C=C[C@@H](c3ccccc3)O[C@@H]2COC(=O)CCC(C)=NO[C@H](C)c2cn([C@@H]3COC[C@H]3O)nn2)cc1,/,1.2,/,/,/,/,/,/,/,/
CS(=O)(=O)N(CC(=O)NN=Cc1ccccn1)c1ccc(Oc2ccccc2)cc1,/,1.3,/,/,/,/,/,/,/,/
COC1=C(OC)C(=O)C(Sc2ccc3ccccc3c2)=CC1=O,15.8,/,71.2*,-0.3,127.7*,-21.2,71.3,106.5*,82.2*,38.1
